# Screening results deposited in PubChem BioAssay by The Scripps Research Institute Molecular Screening Center.
# CHRM4 agonist – CHRM4 agonism in calcium assay. P08173. CHO-K1 hM4/Gqi5, Fluo-8 calcium fluorescence; vehicle 0%, full acetylcholine response 100%. activation, % at 3 µM. 0.14% of 360,000 active;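 active means activation above the run mean over all test wells plus 3 SD, cut at about 32% in these data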;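 further: peak over basal fluorescence ratio per well then scaled between controls; 0% = DMSO wells and 100% = acetylcholine at EC100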
# Target sequence (P08173 whole entry, looked up): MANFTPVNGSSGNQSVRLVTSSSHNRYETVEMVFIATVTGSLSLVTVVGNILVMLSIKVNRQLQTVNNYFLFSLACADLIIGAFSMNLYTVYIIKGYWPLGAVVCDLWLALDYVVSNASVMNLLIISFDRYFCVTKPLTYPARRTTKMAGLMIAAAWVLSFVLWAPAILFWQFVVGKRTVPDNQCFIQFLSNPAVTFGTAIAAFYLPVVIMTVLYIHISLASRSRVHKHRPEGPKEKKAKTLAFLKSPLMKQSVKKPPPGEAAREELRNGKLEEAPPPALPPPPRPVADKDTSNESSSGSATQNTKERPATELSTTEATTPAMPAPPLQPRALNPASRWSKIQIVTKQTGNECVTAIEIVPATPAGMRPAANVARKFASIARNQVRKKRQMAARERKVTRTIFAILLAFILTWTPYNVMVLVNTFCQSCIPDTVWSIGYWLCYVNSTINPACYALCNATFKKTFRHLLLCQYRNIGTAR
# M4 antag – CHRM4 antagonism in calcium assay | P08173 | CHO-hM4 cells, ACh EC80, Fluo-8 calcium fluorescence | inhibition, % at 3 µM | 0.73% of 360,000 active | AID 624125;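 active means inhibition above its plate's cutoff, the mean inhibition of sample wells plus 3 SD, cut at about 27% in these data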;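 further: 0% = acetylcholine EC80 with DMSO and 100% = DMSO without agonist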
# V1R ag counter – counter-screen for oxytocin receptor agonists: human V1a receptor agonists. 0.25% of 320,000 active. P37288. CHO-V1R cells, Fluo-8 calcium fluorescence, agonist mode; 0% DMSO, 100% 3 nM vasopressin. activation, % at 3 µM. AID 2797;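 active means activation above the mean activation of all tested compounds plus 3 SD, per screening run, cut at about 20% in these data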;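 further: signal is peak over basal fluorescence ratio across a 100 second FLIPR read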
# OXTR agonist – human OXTR agonism; activation, % at 3 µM; 0.32% of 320,000 active; AID 2435; CHO-OTR cells, Fluo-8 calcium fluorescence; normalized: DMSO 0%, oxytocin 100%;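 active means activation above the mean of all tested compounds plus 3 SD, cutoff set per screening run, cut at about 20% in these data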;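 further: peak over basal fluorescence ratio from a 100 s FLIPR kinetic read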
# M4 PAM – CHRM4 positive allosteric modulation | P08173 | CHO-K1 hM4/Gqi5, Fluo-8 calcium fluorescence, ACh EC20; 0% = ACh EC20, 100% = maximal ACh | activation, % at 3 µM | 0.4% of 360,000 active | AID 624126;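 active means activation above its plate's cutoff, the mean activation of sample wells plus 3 SD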
# OXTR potentiator – potentiates the human oxytocin receptor response; activation, % at 3 µM; CHO-OTR cells, Fluo-8 calcium fluorescence, potentiator mode; 0% = oxytocin EC15, 100% = EC100; 0.061% of 320,000 active;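 active means activation above that plate's cutoff, the mean activation of tested compounds plus 3 SD, cut at about 6.6% in these data, passing the limit was not always enough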;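 further: 100% uses oxytocin at 75 nM as the full agonist control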
#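 Dosing: Single dose, 3.0 µM nominal final compound concentration | Material: Human OTR in CHO cells | Technique: Kinetic Fluo-8 calcium fluorescence | Benchmarks: EC15 oxytocin alone as 0%, 75 nM oxytocin as 100% | Probe or stimulus: Oxytocin at about EC15, sub-maximal agonist stimulus | Incubation: Compound 6 min at room temperature before oxytocin, 100 s read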
# An asterisk follows results filed as active; · = no result given. Sampled rows, rich in hits. Any-hit rate of the full collection: about 1.5%.
SMILES,CHRM4 agonist,M4 antag,V1R ag counter,OXTR agonist,M4 PAM,OXTR potentiator
O=[N+]([O-])c1ccc(C[n+]2cccc3c4ccccc4ccc32)cc1,1,0,1,0,-5,-11
Cc1noc(C)c1C(=O)Nc1ccc(S(=O)(=O)N2CCCCC2)cc1,6,2,7,2,16*,0
Cn1cnnc1SCC(=O)NCCc1ccccc1,0,-3,0,1,12,-2
COc1cc(/C=C/C(=O)CC(=O)/C=C/c2ccc(O)c(OC)c2)ccc1O,25,25,24*,33*,-17,-22
O=C(CCCN1CCC(c2ccccc2)C1)c1ccc2c(c1)OCCO2 (stereo unspecified),4,27*,1,2,-15,-6
CN(C)CC/C=C1/c2ccccc2Sc2c(O)cc(Cl)cc21,2,50*,5,6,-15,-16
N#C/C(=C/c1ccc(N2CCCCC2)o1)C(=O)Nc1ccc2ccccc2c1,181*,84*,·,·,-23,·
C=C1c2cc(C)ccc2NC(=O)N1c1ccc(C)cc1,0,-1,0,0,29*,-1
CN(C)CCCN1c2ccccc2Sc2ccccc21,7,51*,5,4,-17,-6
COc1ccc(-c2nnc(OC)c3ccccc23)cc1,1,35*,-1,-2,-15,-5
CCOC(=O)c1cn(CC#N)c2cc(F)c(F)cc2c1=O,2,-9,0,-1,24*,-3
CC(OC(=O)c1ncc(Cl)c(Cl)c1Cl)C(=O)NC1(C#N)CCCCC1 (stereo unspecified),1,9,-1,-2,-8,-7
C=C1C(=O)CC2=C1[C@](Cc1ccc(F)cc1)(C(=O)OC)N(C(=O)c1ccccc1)C2,1,1,·,·,2,·
CC1CCCN(CCC(=O)c2ccccc2)C1 (stereo unspecified),1,2,·,·,9,·
CCOC(=O)CC1CCCCN1C(=O)c1cc(COc2cccc3cnccc23)on1 (stereo unspecified),32*,55*,14,14,-13,-10
CC(C)Sc1cc(N2CCOCC2)nc(-c2ccccc2)n1,-1,-12,0,-3,32*,-6
CCOC(=O)c1c(S(=O)(=O)N2CCN(c3ccc(F)cc3)CC2)c(C)n(C)c1C,3,-6,0,-1,6,-10
O=C(O)CCC(=O)Nc1sc2c(c1C(=O)Nc1ccccc1)CCCCC2,7,40*,0,1,9,-6
Nc1cc(S(=O)(=O)N2CCOCC2)ccc1Oc1cccc(Br)c1,9,5,·,·,-6,·
CN(CC(=O)Nc1cccc2ccccc12)C(=O)c1ccc(F)cc1F,3,-12,-1,0,23*,-2
Nc1ncnc2c1ncn2[C@@H]1O[C@H](COP(=O)(O)OP(=O)(O)OP(=O)(O)O)[C@@H](O)[C@H]1O,96*,-12,78*,69*,10,-24
COc1ccc(C(=O)NNC(=S)NC(=O)c2ccco2)cc1,5,-5,19,18,1,-12
O=C(NC(=S)N1CCCCC1c1cccnc1)c1ccc(Br)cc1 (stereo unspecified),0,-6,0,-1,15*,1
CN(C)CCC(=O)N1c2ccccc2Sc2ccc(Cl)cc21,0,96*,0,0,-24,1
COc1ccc(-c2ccc3[nH]c4c(c3c2)CCN2C(=O)[C@@H]([C@H](C)O)[C@@H](N(C)C(=O)Nc3ccc(F)cc3)C[C@@H]42)cc1,4,3,·,·,-3,·
SMILES,CHRM4 agonist,M4 antag,V1R ag counter,OXTR agonist,M4 PAM,OXTR potentiator
COc1ccc(NC(=O)c2ccccc2N2C(=O)C3C4C=CC(C5CC45)C3C2=O)c(OC)c1 (stereo unspecified),5,-9,1,-1,15*,1
CCOc1ccc(-c2c(C(=O)N/N=C/c3ccc(C)cc3)nnn2-c2nonc2N)cc1,5,-6,15,16,-4,9
CC(=O)c1cccc(NC(=S)NC(=O)c2ccc(C)cc2)c1,1,-2,2,-1,26*,2
O=C(COC(=O)c1c[nH]c(=O)[nH]c1=O)Nc1ccccc1Br,0,-1,1,0,-8,0
CCOc1ccccc1N(CC(=O)NCCSc1ccccn1)S(=O)(=O)c1ccc(C)cc1,13,-20,0,2,-5,-9
O=C(c1cccs1)N1CCN(C23CC4CC(CC(C4)C2)C3)CC1,2,40*,0,0,-17,-11
COc1cccc(C(NC(C)=O)c2nc(-c3ccccc3C)cs2)c1 (stereo unspecified),2,-6,·,·,-2,·
O=c1[nH]cc(F)c(=O)n1C1OC(CO)C(O)C1O (stereo unspecified),2,-2,·,·,-1,·
O=C(O)c1ccccc1NS(=O)(=O)c1ccc(NN=Cc2ccccc2F)c([N+](=O)[O-])c1,-1,-19,-1,-1,24*,-4
Nc1nc2nccc(-c3ccc(Cl)cc3)n2n1,0,-15,-1,-1,0,-10
CCN(CC)CC#CCOC(=O)C(O)(c1ccccc1)C1CCCCC1 (stereo unspecified),·,·,1,-1,·,-2
NC(Cc1ccc(F)cc1)c1csc(Nc2cc(Oc3ccccc3)ncn2)n1 (stereo unspecified),20,13,·,·,-7,·
CCOC(=O)CCCCCC(=O)Nc1ccc2c(c1)C(=O)N([C@@H](C)CO)C[C@H](C)[C@H](CN(C)C(=O)c1ccccc1)OCCCC[C@H](C)O2,0,-3,·,·,0,·
CCN(CC(=O)Nc1ccccc1C(F)(F)F)C(=O)CSCC(=O)Nc1cc(C)on1,0,-8,0,-1,23*,-6
COC(=O)c1ccc2nc(C3CCCCC3)c(Cc3cccc(Cl)c3)n2c1,-1,11,·,·,-11,·
COc1ccccc1-n1c(-c2ccccc2)c[nH]c1=S,0,0,·,·,4,·
Cc1ccc(-c2nn(-c3ccccc3)cc2CN(Cc2ccccc2)C(=O)c2ccco2)o1,10,52*,1,0,-27,-5
CCOC(=O)C(=CN=C(N)Nc1nc2ccccc2o1)C(=O)OCC,0,-2,-1,-3,20*,-19
CN1CCC(=C2c3ccccc3C(O)c3ccccc32)CC1 (stereo unspecified),2,96*,2,2,-20,-13
